Bioassay records: PubChem BioAssay, several laboratories
This is a sample that favours compounds with a hit; in the whole collection about 4% have one here.
KCNQ1 act: human KCNQ1 channel potentiation or activation; P51787; CHO-K1 KCNQ1, thallium flux FluxOR fluorescence; stronger effect = higher value; B-score at 10 µM; 310,000 tested, 0.35% active;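 active = fluorescence ratio B-score, a plate-corrected score, at least three library SD, with initial intensity B-score within 5 SD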
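Test system: CHO-K1 cells stably expressing KCNQ1 / Medium: assay buffer / Also added: depolarizing K+/Tl+ stimulus, K2SO4 and Tl2SO4 each 12.5 mM in 5x stock / Incubation: 90 min dye loading and 20 min compound exposure, both at room temperature / Signal: thallium influx via FluxOR fluorescence, kinetic imaging / Evaluation: B score of baseline-normalized fluorescence ratio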
KCNK3 block: human KCNK3 channel inhibition, primary screen. O14649. CHO-KCNK3 thallium flux, FluxOR fluorescence; stronger effect = lower value. B-score at 10 µM. 340,000 tested, 0.84% active. AID 602410;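 active = B-score under library mean minus 4 SD, starting fluorescence ratio at most library mean plus 5 SD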;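 note: more negative B-score means stronger inhibition of thallium flux through KCNK3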
KCNQ1 block: inhibitors of human KCNQ1 potassium channel; B-score at 10 µM; P51787; 310,000 tested, 1.3% active; AID 2642; CHO-K1 KCNQ1, FluxOR thallium flux fluorescence; stronger effect = higher value;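 active = compounds whose thallium flux B-score, printed positive for inhibition, exceeds three library SD while starting fluorescence stays within three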;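 note: channel opened by potassium depolarization with thallium stimulus after 20 min compound exposure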
KCNK9 block: human KCNK9 channel inhibition | Q9NPC2 | HEK293 KCNK9, FluxOR thallium flux fluorescence; stronger effect = lower value | B-score at 10 µM | 310,000 tested, 1.2% active | AID 488922;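 active = ratio B-score over 3 SD below the library mean, with starting fluorescence within 5 SD of its mean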;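 note: negative B-score means less thallium flux so channel inhibition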
hERG rescue: hERG (human) protection from proarrhythmic block; activation (rescue from dofetilide block), less the hit threshold, % at 10 µM; 310,000 tested, 0.51% active; CHO-hERG, FluxOR thallium flux, dofetilide IC70 present;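 active = activation above the mean of controls blocked by dofetilide plus 5 SD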;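 note: thallium influx through hERG after potassium depolarization seen as dye fluorescence rise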
PHOSPHO1 block: inhibitors of human PHOSPHO1 phosphatase. inhibition, % at 13.3 µM. recombinant PHOSPHO1, absorbance phosphatase assay. 290,000 tested, 1.1% active; in the data active = inhibition above about 60%
An asterisk follows results filed as active; i = inactive; . = not tested or not shown.

SMILES	KCNQ1 act	KCNK3 block	KCNQ1 block	KCNK9 block	hERG rescue	PHOSPHO1 block
COc1ccc2nc(N3C(=O)/C(=C/c4ccccc4)NC3=S)sc2c1	62*	i	i	i	62.8*	-0.9
Cc1ccc(-c2nc3s/c(=C\c4ccco4)c(=O)n3n2)cc1	i	i	i	i	-7.8	94.9*
O=C(Nc1ccc(OCC(=O)N2CCOCC2)cc1)c1ccccc1Cl	i	i	i	i	-8.2	37.6
C/C(=N/N=C(\C)c1ccccc1O)c1ccccc1O	i	i	i	i	-8.1	9.3
COc1cc(NC(=O)c2ccccc2)c(OC)cc1NC(=O)Cc1ccc(F)cc1	i	i	i	i	-3.5	46.0
CC(C)Cc1ccc(S(=O)(=O)Nc2ccccn2)cc1	i	i	i	i	-10.7	9.0
COc1ccc(C(=O)/C=C(\N)C(F)(F)F)c(O)c1	i	i	i	i	-7.8	4.7
COc1ccc(C2/C=C\CN(Cc3ccco3)CC(=O)N2Cc2ccc(F)cc2)cc1 (centres undefined)	i	i	i	-6.88*	-7.3	26.5
COc1ccccc1-n1c(SCC(=O)c2ccc(O)cc2O)nc2cc([N+](=O)[O-])ccc21	i	i	6*	i	-18.7	13.5
N#CC1=C(S)N=C(N)C(c2nc(-c3ccccc3)cs2)C12CCCCC2 (centres undefined)	i	i	i	i	-9.8	63.7*
Cc1cccc(NS(=O)(=O)c2cc(C(=O)N3CCOCC3)ccc2Cl)c1	i	i	i	i	-2.5	33.9
CCCN(CCC)c1nc2ccccc2nc1C(C#N)C(=O)OC(C)COC (centres undefined)	i	.	8*	i	-9.1	.
CC(C)c1ccc(OCC(=O)NNC(=S)NC(=O)c2ccco2)c(Br)c1	47*	i	i	i	-12.8	-92.9
COc1cccc2sc(Nc3nnc(-c4cccs4)o3)nc12	19*	i	i	i	34.1*	18.2
COc1cc(C)c(CN2CCN(c3ncccn3)CC2)cc1C	i	i	i	i	-1.8	.
COc1ccccc1CNC(=O)CCNS(=O)(=O)c1ccc2c(c1)CC(C)N2C(C)=O (centres undefined)	i	i	i	i	-8.3	34.1
N#CC1=C(N)SC(N)=C(C#N)C1CCC1CCCCC1	i	.	9*	i	-29.6	37.3
CCSc1nnc(N2C(=O)C(O)=C(C(=O)c3ccco3)C2c2cccc(OC)c2)s1 (centres undefined)	i	i	i	i	-12.8	33.2
COc1ccccc1NC(=S)N(Cc1ccccc1)Cc1ccccn1	i	i	i	i	-8.0	-16.1
COc1cccc(C(=O)CSc2nnc(-c3cccs3)o2)c1	i	i	i	i	-4.3	-0.9
CCC(CO)NCc1cc(OC)c(OCC(=O)NCCc2ccccc2)cc1Br (centres undefined)	i	i	i	i	-12.8	23.6
CCOc1ccc(C(=O)CSc2nnc(C3CC3)n2C)cc1	i	i	i	i	6.4*	8.0
O=C(Nc1ccc(Br)cc1)c1ccccc1Br	i	i	i	-7.82*	-1.1	.
CNC[C@@H](Cc1ccccc1)NC[C@@H](CC1CCCCC1)NCCCc1ccccc1	i	i	7*	-8.06*	-25.0	15.1
O=C(O)c1ccc2c(=O)n(Cc3ccccc3)c(SCc3ccc([N+](=O)[O-])cc3)nc2c1	i	i	i	i	-7.9	17.5
SMILES	KCNQ1 act	KCNK3 block	KCNQ1 block	KCNK9 block	hERG rescue	PHOSPHO1 block
CN1CCN(/C=N/c2c(C#N)cnn2C)CC1	i	i	i	i	-0.7	18.9
O=C(CCc1c[nH]c2ccccc12)NCc1ccc2c(c1)OCO2	i	i	i	i	-10.7	61.2*
CC(=O)NN1C(=O)/C(=C/c2ccc(Br)o2)SC1=S	i	i	i	i	-9.7	87.0*
O=C1N(Cc2ccc(F)cc2)CCN1c1ccc(F)cc1	19*	i	i	i	-14.4	49.8
COc1ccccc1CNC(=O)CCSCc1cccc(Cl)c1	i	i	i	i	-6.0	-1.0
CC(=O)Nc1sc(N)nc1-c1ccccc1	i	i	i	i	-6.2	80.3*
